Hck Nef HTS: inhibitors of human Hck kinase activated by Nef | P08631 | actives 0.68% (n = 220,000) | inhibition, % at 20 µM | Recombinant Hck-YEEI plus Nef, Z-Lyte FRET kinase assay;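 active = Hck-Nef kinase inhibition above about 50%, limit read from the data; inactive = inhibition below that limit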;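 note: 0% = DMSO with Hck plus Nef and 100% = Hck alone without Nef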
Target sequence (P08631 whole entry, looked up): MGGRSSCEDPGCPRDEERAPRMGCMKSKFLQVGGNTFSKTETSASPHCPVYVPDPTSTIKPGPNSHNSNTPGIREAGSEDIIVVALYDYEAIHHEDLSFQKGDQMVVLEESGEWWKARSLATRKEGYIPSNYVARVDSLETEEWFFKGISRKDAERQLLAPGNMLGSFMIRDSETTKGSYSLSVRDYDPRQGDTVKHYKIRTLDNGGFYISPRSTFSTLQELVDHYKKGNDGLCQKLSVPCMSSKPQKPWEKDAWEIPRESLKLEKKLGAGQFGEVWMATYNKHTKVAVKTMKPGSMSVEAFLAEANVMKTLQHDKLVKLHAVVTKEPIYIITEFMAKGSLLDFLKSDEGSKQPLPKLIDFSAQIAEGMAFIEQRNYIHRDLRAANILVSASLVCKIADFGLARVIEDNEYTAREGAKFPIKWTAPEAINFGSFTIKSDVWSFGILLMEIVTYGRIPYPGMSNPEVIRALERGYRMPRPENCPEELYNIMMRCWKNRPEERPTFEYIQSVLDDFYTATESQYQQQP
Runt-CBFb FRET: blocks binding of human RUNX1 Runt domain to CBFb; Q01196+Q13951; Cerulean-Runt/Venus-CBFb FRET ratio 530/480, 1 h; inhibition, % at 20 µM; actives 0.46% (n = 220,000); AID 1496;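 active = inhibition over about 50% at 20 µM in the single-dose screen, limit read from the data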;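 note: 0% = DMSO wells and 100% = excess unlabeled CBFb competitor control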
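Reagent – Venus-CBFb binding partner, 100 nM · Assay system – Cerulean-tagged RUNX1 Runt domain (FRET donor) fusion protein · Input – 100 nM per protein · Incubation – two 1 h room-temperature incubations shielded from light · Measured by – FRET fluorescence · Medium – Tris buffer pH 7.5 with salts and BSA · Benchmarks – unlabeled CBFb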
RanGTP-Imp inh: inhibitors of RanGTP-importin-beta interaction, primary screen, biochemical, FRET, CFP-Ran, YFP-importin-beta, homogeneous; inhibition, % (concentration not given with the values); cell-free CFP-Ran/YFP-importin-beta FRET ratio; actives 1.1% (n = 300,000);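 active = more than half of the replicate wells show a fall in the fluorescence ratio signal beyond about 16%, limit read from the data, passing the limit was not always enough; inconclusive = exactly half of the replicate wells pass the set limit; inactive = fewer than half of replicates pass the limit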;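 note: 0% = DMSO wells and 100% = Ran loaded with GDP instead of GTP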
RBBP9 inh: human RBBP9 hydrolase inhibition; O75884; recombinant RBBP9, FP-Rh probe fluorescence polarization; inhibition, % at 7.94 µM; actives 0.2% (n = 220,000); AID 1515;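 active = inhibition above the campaign mean of all tested compounds plus 3 SD, cut at about 14% in these data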;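 note: plate controls were DMSO wells with RBBP9 for no effect and wells lacking RBBP9 protein for full effect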
Target sequence (O75884 whole entry, looked up): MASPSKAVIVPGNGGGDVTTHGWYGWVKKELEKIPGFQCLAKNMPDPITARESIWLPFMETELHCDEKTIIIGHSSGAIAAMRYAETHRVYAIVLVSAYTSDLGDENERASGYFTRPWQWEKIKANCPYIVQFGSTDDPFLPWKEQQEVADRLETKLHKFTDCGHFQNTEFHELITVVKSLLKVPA
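Test system: recombinant human RBBP9. Quantity: 2.5 µM RBBP9 dispensing solution, before mixing. Detection: FP readout at 525/598 nm. Reagent: Serine-hydrolase probe FP-Rh, 375 nM pre-mixing. Measure: % inhibition. Control set: DMSO-treated enzyme wells and wells lacking RBBP9. Buffer or medium: Tris-NaCl-Pluronic buffer, pH 8.0. Times: preincubation 30 min plus labeling 45 min at 25 °C.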
PfM18AAP inh-1: blocks P. falciparum M18 aspartyl aminopeptidase; recombinant PfM18AAP, H-Glu-NHMec fluorogenic cleavage; inhibition, % at 7.35 µM; actives 1.2% (n = 290,000); AID 1822;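 active = inhibition above the campaign mean inhibition over all tested compounds plus 3 SD, cut at about 28% in these data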;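 note: 0% = plate median of test compound wells and 100% = 2 mM ZnCl2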
Runt-SMMHC FRET: inhibitors of human RUNX1 Runt domain binding to CBFb-SMMHC | Q01196+Q13951 | Cerulean-Runt/Venus-CBFb-SMMHC FRET ratio 530/480, 1 h | inhibition, % at 20 µM | actives 0.74% (n = 220,000) | AID 1434;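 active = mean inhibition across duplicate retests at 20 µM reaching about 50%, limit read from the data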;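 note: 0% = DMSO wells and 100% = wells with excess untagged CBFb-SMMHC; inhibitors lower the FRET ratio by blocking Runt binding to CBFb-SMMHC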
PfM18AAP inh-2: confirmation of Plasmodium falciparum M18 aspartyl aminopeptidase inhibitors; shares compounds with PfM18AAP inh-1; recombinant PfM18AAP, H-Glu-NHMec fluorogenic cleavage; inhibition, % at 7.35 µM; actives 28% (n = 2,400); AID 2170;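 active = mean inhibition over replicate wells above the hit cutoff set for the earlier primary screen, cut at about 29% in these data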;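 note: 0% = median of test compound wells and 100% = 2 mM ZnCl2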
CTSL1 confirm: Cathepsin L (human) inhibition, confirmation. shares compounds with PfM18AAP inh-1. purified cathepsin L1, Z-Leu-Arg-MCA fluorescence. inhibition, % at 5.96 µM. 2,400 tested, under 10 active. AID 2178;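 active = average inhibition across replicates above the hit cutoff set in the earlier primary screen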;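 note: 0% = median of test compound wells and 100% = Z-Phe-Ala-diazomethylketone 1 µM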
Starred values were filed as active, the others as inactive; ? = inconclusive; nt = no result given. Hits are enriched below; roughly 2.9% of the tested compounds scored in any of these assays.

SMILES	Hck Nef HTS	Runt-CBFb FRET	RanGTP-Imp inh	RBBP9 inh	PfM18AAP inh-1	Runt-SMMHC FRET	PfM18AAP inh-2	CTSL1 confirm
O=[N+]([O-])c1ccc(-c2ccc(/C=N/n3cnnc3)o2)c(Br)c1	nt	nt	-1	nt	51*	nt	-10	4
Cn1c(C(=O)NCCN2CCOCC2)cc2c(=O)n3ccccc3nc21	nt	nt	8	nt	5	nt	nt	nt
CC(C)N=c1scc(-c2cccs2)n1/N=C/c1ccc(O)c(O)c1O	23	37	nt	1	39*	7	-40	-3
Oc1ccc(/C=N\Nc2cc(N3CCOCC3)nc(N3CCOCC3)n2)c(O)c1	-2	-1	4	-6	26	-4	nt	nt
O=C(c1ccco1)[C@@H]1[C@@H]2C(=O)N(c3ccc(Br)cc3)C(=O)[C@@H]2C2c3ccccc3C=CN21 (stereo partly specified)	1	-20	nt	-6	13	-56	nt	nt
CC(NC(=O)C1CCC(C(=O)NC(C)c2ccccc2)CC1)c1ccccc1 (stereo unspecified)	nt	nt	0	nt	-6	nt	nt	nt
COc1ccc(/C=C2\SC(=S)N(NS(=O)(=O)c3ccccc3)C2=O)c(OC)c1	nt	nt	-4	nt	-9	nt	nt	nt
CCOC(=O)C1=C(CS(=O)(=O)c2ccc(F)cc2)NC(=O)NC1c1ccc(O)c(O)c1 (stereo unspecified)	nt	nt	-3	nt	79*	nt	62*	-9
CCOc1cc2[nH]c(=S)n(Cc3ccc(C(=O)O)cc3)c(=O)c2cc1OCC	nt	nt	7	nt	9	nt	nt	nt
COc1ccc(O)c(/C=N/c2sc(C)c(C)c2C#N)c1	1	19	-6	1	42*	12	-23	-1
Cc1ccc(N/C=C(\C2OC(=O)c3ccccc32)[N+](=O)[O-])c(C)c1 (stereo unspecified)	18	14	0	-4	51*	5	-36	5
OC1CCCN(Cc2cn(Cc3ccccc3)nc2-c2cc3ccccc3o2)C1 (stereo unspecified)	16	1	3	-6	-9	1	nt	nt
O=C(NC(=S)Nc1ncccn1)c1ccccc1Cl	2	0	-2	-5	-1	0	nt	nt
Cc1ccc(-c2ccc(/C=N\NC(=O)c3cc4c(ccc5ccccc54)o3)o2)cc1[N+](=O)[O-]	28	-1	4	-1	6	-8	nt	nt
CC(=O)c1cc2c(cc1NC(=O)CN1Cc3ccccc3C1=O)OCO2	nt	nt	2	nt	-3	nt	nt	nt
COc1cc(Cl)ccc1OCc1cc(C(=O)N2C[C@]3(C)C[C@H]2CC(C)(C)C3)no1	nt	nt	1	nt	-6	nt	nt	nt
COc1ccc(-c2oc3ncn(CCN4CCOCC4)c(=N)c3c2-c2ccc(OC)cc2)cc1	20	-2	0	0	-8	2	nt	nt
O=C1C2C3C=CC(C3)C2C(=O)N1c1ccccc1 (stereo unspecified)	0	0	-1	-6	1	-10	nt	nt
COc1ccccc1C(CNC(=O)c1cccc(NS(=O)(=O)c2ccc(C)c(F)c2)c1)N1CCCC1 (stereo unspecified)	nt	nt	0	nt	nt	nt	nt	nt
CCOC(=O)N1CCC(NC(=O)c2ccc(Cl)cc2)CC1	13	1	1	-7	-15	3	nt	nt
O=C(Cc1ccccc1)NCC(=O)OCC(=O)c1ccc([N+](=O)[O-])cc1	-3	10	7	-1	39*	7	4	-10
COc1cccc(C(=O)Nc2cccc(-c3ccccc3)c2)c1	nt	nt	-1	nt	5	nt	nt	nt
CC(=O)Oc1ccc2c(=O)c(Oc3ccccc3)c(C)oc2c1OC(C)=O	4	16	1	-15	44*	31	19	-7
Cc1ccc(S(=O)(=O)N2CCC(C(=O)NNC(=O)C3CC3)CC2)cc1Cl	19	-2	4	-9	6	2	nt	nt
O=C(CNS(=O)(=O)c1ccccc1)OCC(=O)c1ccc([N+](=O)[O-])cc1	11	10	-2	-7	33*	4	1	-13
SMILES	Hck Nef HTS	Runt-CBFb FRET	RanGTP-Imp inh	RBBP9 inh	PfM18AAP inh-1	Runt-SMMHC FRET	PfM18AAP inh-2	CTSL1 confirm
C=CCn1c(SCC(=O)NC2CCCC2)nc2c([nH]c3ccccc32)c1=O	nt	nt	nt	nt	9	nt	nt	nt
CCOC(=O)CSc1nc(=O)n2cccc(C)c2n1	18	1	3	7	-5	-2	nt	nt
CCOC(=O)c1sc2c(c1C)c(=O)n(Cc1ccccc1)c(=O)n2CCN(C)C	nt	nt	3	nt	-8	nt	nt	nt
CC(=O)c1cccc(N=c2scc(-c3ccc(S(=O)(=O)N4CCOCC4)cc3)n2CCO)c1	11	0	3	-2	51*	-5	-35	0
CCCCOc1ccc(/C=c2\sc3ncnn3c2=O)cc1	4	-3	0	-7	76*	-1	4	-1
O=C1C=C(O)CC(c2ccco2)C1 (stereo unspecified)	1	4	0	-5	12	2	nt	nt
CCOC(=O)N1CCC(N2C(=O)c3ccc(C(=O)Nc4ccc(OC)cc4)cc3C2=O)CC1	nt	nt	-4	nt	-1	nt	nt	nt
CCOc1cc(/C=N/Nc2nnc(C)n2N)ccc1O	nt	nt	2	nt	25	nt	nt	nt
COc1cccc(-c2cc(C(F)(F)F)c(C#N)c(=O)[nH]2)c1	42	5	-3	5	1	16	nt	nt
Cc1ccc(C(=O)NC(=S)NNS(=O)(=O)c2ccc(C)cc2)cc1	2	8	-2	-9	40*	10	-30	2
Cc1ccsc1C(=O)NNC(=O)Nc1ccc(Cl)c(Cl)c1	0	-3	-5	-10	41*	6	28	0
O=C(/C=C1\NC2(CCCC2)Cc2ccccc21)C(=O)N/N=C/c1ccc(O)c(O)c1	2	6	-6	-18	64*	25	37*	2
CCC(=O)Nc1ccc(NC(=O)c2cccc3c(Br)cccc23)cc1	nt	nt	-2	nt	45*	nt	-30	1
COCCCN1C(=O)c2ccc(C(=O)OCC(=O)N3CCN(c4ccccc4)CC3)cc2C1=O	nt	nt	-2	nt	nt	nt	nt	nt
COC(=O)Oc1ccc(/C=C/C(=O)OC(C)C)cc1OC(=O)OC	19	9	3	-1	72*	9	43*	-6
COC(=O)Nc1ccc(S(=O)(=O)NNC(=O)c2c(O)c3ccccc3n(C)c2=O)cc1	nt	nt	3	nt	10	nt	nt	nt
C=CCNC(=S)NNc1nc2sc3c(c2c(=O)[nH]1)CC(C)(C)OC3	nt	nt	0	nt	34*	nt	17	1
CCC(C(=O)Nc1ncn[nH]1)(C(F)(F)F)C(F)(F)F	0	-1	-1	-3	53*	1	69*	-6
CC1CN(C(=O)c2ccc(CNS(=O)(=O)c3cccc(Cl)c3)cc2)CC(C)O1 (stereo unspecified)	nt	nt	4	nt	-3	nt	nt	nt
Cc1cccn2cc(CCNC(=O)c3cccs3)nc12	6	-1	-2	3	-1	-7	nt	nt
Oc1c(C(c2ccccc2)N2CCc3ccccc3C2)sc2ncnn12 (stereo unspecified)	16	nt	1	-4	58*	4	18	2
COCCNC(=O)c1cc(-c2cccs2)on1	24	1	1	-4	-2	-2	nt	nt
COCCNC(=O)[C@@H]1CCCN1C(=O)C1CCN(S(=O)(=O)c2ccc(C)cc2)CC1	nt	nt	-2	nt	5	nt	nt	nt
COc1ccc(NC(=S)NNc2ccc([N+](=O)[O-])cc2S(=O)(=O)Nc2ccc(C)cc2C)cc1	7	16	-4	-5	39*	-10	32*	2

High-throughput results as filed in PubChem.
